Active and inactive are the calls of the source. The rule behind the calls is not given here.
How the values were obtained:
[1] = species: Pan troglodytes; experiment: Relative salidiuretic efficacy was scored in chimpanzee; moderate; assay type: functional, organism-based; conditions: Urine
[2] = species: Canis familiaris; experiment: Relative salidiuretic efficacy was scored in dog; moderate; assay type: functional, organism-based; conditions: Canis lupus familiaris; Urine
[3] = species: Rattus norvegicus; experiment: Relative salidiuretic efficacy was scored in Rat; moderate; assay type: functional, organism-based; conditions: Urine
[4] = Dissociation constant (pKa) (determined in 30% EtOH); assay type: physicochemical
[5] = species: Felis catus; experiment: In vitro inhibition of HCO3- stimulated swelling in cat cerebrocortical tissue slice; assay type: functional; conditions: read-out: I 50
Outline: (§1)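 Cat cerebral cortex slices (~150 mg, 0.5 mm) incubated aerobically 60 min at 37 °C in K+-rich (27 mM) Hepes-buffered saline-glucose with test compound as Na salt. HCO3- (NaHCO3 or TEAB) added from sidearm at 20 min to 10 mM final; HCO3- flasks gassed with 2.5% CO2/97.5% O2. Swelling by reweighing; Na+/K+ by flame photometry, Cl- by amperometric titration. Units: per g initial fresh weight; means ± SE, Student's t test.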

[6] = Distribution coefficient (D %) between octanol and buffer of pH 7.4; assay type: physicochemical; conditions: octanol/water
[7] = species: Canis familiaris; experiment: Relative salidiuretic efficacy was scored in dog; inactive; assay type: functional, organism-based; conditions: Canis lupus familiaris; Urine
[8] = species: Rattus norvegicus; experiment: Relative salidiuretic efficacy was scored in Rat; Marginal; assay type: functional, organism-based; conditions: Urine
[9] = species: Canis familiaris; experiment: Relative salidiuretic efficacy was scored in dog; Marginal; assay type: functional, organism-based; conditions: Canis lupus familiaris; Urine
[10] = species: Rattus norvegicus; experiment: Relative salidiuretic efficacy was scored in Rat; weak; assay type: functional, organism-based; conditions: Urine
[11] = species: Rattus norvegicus; experiment: Relative salidiuretic efficacy was scored in Rat; inactive; assay type: functional, organism-based; conditions: Urine
[12] = species: Pan troglodytes; experiment: Relative salidiuretic efficacy was scored in chimpanzee; weak; assay type: functional, organism-based; conditions: Urine
[13] = species: Canis familiaris; experiment: Relative salidiuretic efficacy was scored in dog; weak; assay type: functional, organism-based; conditions: Canis lupus familiaris; Urine
[14] = species: Canis familiaris; experiment: Relative salidiuretic efficacy was scored in dog; very marked; assay type: functional, organism-based; conditions: Canis lupus familiaris; Urine
[15] = tested on: Felis catus; experiment: Mortality of animals recorded as the number of animals dead out of the total animals (39) taken for the study at dose 1 mg/kg; assay type: functional
Outline: (§2)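 Adult conditioned cats (2.5–4 kg) under iv methohexital (13.25 mg/kg, plus 2.75 mg/kg if needed) received machine-induced acceleration/deceleration head injury. Forty min later they were paralysed with gallamine and ventilated with 6% O2/94% N2 for 60 min (arterial pO2 23 ± 1 torr). Drug was given iv 20 min post-injury, before hypoxemia. Mortality was scored as dead/total, chi-square tested.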

[16] = species: Pan troglodytes; experiment: Relative salidiuretic efficacy was scored in chimpanzee; very marked; assay type: functional, organism-based; conditions: Urine
[17] = species: Homo sapiens; experiment: Relative salidiuretic efficacy was scored in human; very marked; assay type: functional, organism-based; conditions: Urine
[18] = species: Pan troglodytes; experiment: Relative salidiuretic efficacy was scored in chipanze; weak; assay type: functional, organism-based; conditions: Urine
[19] = species: Homo sapiens; experiment: Relative salidiuretic efficacy was scored in human; moderate; assay type: functional, organism-based; conditions: Urine
[20] = species: Felis catus; experiment: In vitro inhibition of HCO3- stimulated swelling in cat cerebrocortical tissue slice; At no concentration was swelling inhibited 100%; assay type: functional; conditions: read-out: I 50; outline: as §1
[21] = species: Rattus norvegicus; experiment: Relative salidiuretic efficacy was scored in Rat; very marked; assay type: functional, organism-based; conditions: Urine
[22] = tested on: Felis catus; experiment: Mortality of animals recorded as the number of animals dead out of the total animals (22) taken for the study at dose 1 mg/kg; assay type: functional; outline: as §2
[23] = species: Canis familiaris; experiment: Relative salidiuretic efficacy was scored in dog; marked; assay type: functional, organism-based; conditions: Canis lupus familiaris; Urine

SMILES | pKa [4] | IC50 [5] [nM] | Distribution [6] [%] | further results
CCC1(C2CCCC2)Cc2cc(OCC(=O)O)c(Cl)c(Cl)c2C1=O (racemic) | 3.9 | 1 | 97 | Relative salidiuretic activity [1]: moderate; Relative salidiuretic activity [2]: moderate; Relative salidiuretic activity [3]: moderate
CC1(c2ccccc2)Cc2cc(OCCCC(=O)O)c(Cl)c(Cl)c2C1=O (racemic) | 6.4 |  | 99 | Relative salidiuretic activity [7]: inactive
C[C@@]1(C2CCCC2)Cc2cc(OCCCC(=O)O)c(Cl)c(Cl)c2C1=O | 5.7 | 250 | 99 | Relative salidiuretic activity [8]: inactive; Relative salidiuretic activity [9]: inactive
CCCCC1(C2CCCC2)Cc2cc(OCC(=O)O)c(Cl)c(Cl)c2C1=O (racemic) | 3.9 | 3 | 99 | Relative salidiuretic activity [10]: weak
CC(C)(Oc1cc2c(c(Cl)c1Cl)C(=O)C(C)(C1CCCC1)C2)C(=O)O (racemic) | 3.7 | > 100000 | 98.6 | 
CC1(C2CCCC2)Cc2cc(OC/C=C/CC(=O)O)c(Cl)c(Cl)c2C1=O (racemic) | 5.1 | > 40000 | 98 | 
CCCC[C@@]1(C2CCCC2)Cc2cc(OCCCC(=O)O)c(Cl)c(Cl)c2C1=O | 4.4 |  | 99.9 | Relative salidiuretic activity [11]: inactive
CC1(Cc2ccccc2)Cc2cc(OCCCC(=O)O)c(Cl)c(Cl)c2C1=O (racemic) | 6.3 | > 100000 | 99.5 | 
CC1(Cc2ccccc2)Cc2cc(OCC(=O)O)c(Cl)c(Cl)c2C1=O (racemic) | 3.8 | 1 | 91 | Relative salidiuretic activity [1]: Marginal; Relative salidiuretic activity [8]: Marginal; Relative salidiuretic activity [9]: Marginal
CCC(C)C(=O)c1ccc(OCC(=O)O)c(Cl)c1Cl (stereo unspecified) | 3.5 | 500 | 96 | Relative salidiuretic activity [11]: inactive; Relative salidiuretic activity [12]: weak; Relative salidiuretic activity [13]: weak
C=C(CC)C(=O)c1ccc(OCC(=O)O)c(Cl)c1Cl [ETHACRYNIC ACID] |  | 1000 | 61 | Relative salidiuretic activity [14]: Marginal; Relative salidiuretic activity [8]: Marginal; Mortality [15]: 14; Relative salidiuretic activity [16]: Marginal; Relative salidiuretic activity [17]: Marginal
CCCC[C@@]1(C2CCCC2)Cc2cc(OCC(=O)O)c(Cl)c(Cl)c2C1=O | 3.9 | 50000 | 99 | Relative salidiuretic activity [10]: weak
CCCCC1(C2CCCC2)Cc2cc(OCCCC(=O)O)c(Cl)c(Cl)c2C1=O (racemic) | 4.4 | 4 | 99.8 | Relative salidiuretic activity [11]: inactive
O=C(O)COc1cc2c(c(Cl)c1Cl)C(=O)C(CC1CCCC1)C2 (racemic) | 3.8 | 10 | 97 | Relative salidiuretic activity [18]: Marginal; Relative salidiuretic activity [10]: Marginal; Relative salidiuretic activity [9]: Marginal
O=C(O)COc1cc2c(c(Cl)c1Cl)C(=O)C(C1CCCC1)C2 (racemic) | 3.9 | 10000 | 83 | Relative salidiuretic activity [2]: moderate; Relative salidiuretic activity [12]: moderate; Relative salidiuretic activity [19]: moderate; Relative salidiuretic activity [10]: moderate
CC1(C2CCCC2)Cc2cc(OC3(C(=O)O)CCC3)c(Cl)c(Cl)c2C1=O (racemic) | 3.8 |  | 98.6 | IC50 [20]: 1000 nM
NS(=O)(=O)c1cc(C(=O)O)c(NCc2ccco2)cc1Cl [FUROSEMIDE] |  | 10000 | 28 | Relative salidiuretic activity [14]: Active; Relative salidiuretic activity [21]: Active; Relative salidiuretic activity [16]: Active; Relative salidiuretic activity [17]: Active
CCC1(C2CCCC2)Cc2cc(OCCCC(=O)O)c(Cl)c(Cl)c2C1=O (racemic) | 3.8 | > 10 | 98.7 | Relative salidiuretic activity [8]: Marginal
CC1(c2ccccc2)Cc2cc(OCC(=O)O)c(Cl)c(Cl)c2C1=O (racemic) [INDACRINONE] | 3.7 | 1000 | 84 | Mortality [22]: 8; Relative salidiuretic activity [21]: marked; Relative salidiuretic activity [16]: marked; Relative salidiuretic activity [17]: marked; Relative salidiuretic activity [23]: marked
CCCC[C@]1(C2CCCC2)Cc2cc(OCC(=O)O)c(Cl)c(Cl)c2C1=O | 3.9 | 0.3 | 99 | Relative salidiuretic activity [10]: weak
CC1(C2CCCC2)Cc2cc(OCc3ccc(C(=O)O)cc3)c(Cl)c(Cl)c2C1=O (racemic) | 6.2 | > 10000 | 100 | 
CCCC1(C2CCCC2)Cc2cc(OCCCC(=O)O)c(Cl)c(Cl)c2C1=O (racemic) | 4.1 |  | 99.6 | Relative salidiuretic activity [8]: Marginal; IC50 [20]: 8 nM
CCCC[C@]1(C2CCCC2)Cc2cc(OCCCC(=O)O)c(Cl)c(Cl)c2C1=O | 4.4 | 1000 | 99.9 | Relative salidiuretic activity [11]: inactive
